Measurements taken from ChEMBL document CHEMBL1681660, “6-amino-4-(pyrimidin-4-yl)pyridones: novel glycogen synthase kinase-3β inhibitors” (Bioorg Med Chem Lett, 2011).

Columns and labels:
[1] = Ratio of drug level in brain to plasma in Sprague-Dawley rat at 5 mg/kg, sc after 1 hr; assay type: ADME, organism-based; design: dose 5 mg/kg, route subcutaneous; conditions: brain and plasma, read-out: BPR
How it was run: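 Male Sprague–Dawley rats (n = 3 per time point) received 5 mg/kg subcutaneously. Plasma (cardiac puncture after CO2 euthanasia), brain and CSF were collected at 0.5, 1, 2 and 4 h. Drug levels were measured by LC/MS/MS. Ratio is taken from the average brain and plasma concentrations at 1 h.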

[2] = test system: MDR; assay: Permeability from apical to basolateral side of MDCK cells over expressing MDR; conditions: dog, MDCK-MDR1

| Compound | Kp at 1 h [1] | Papp (apical to basal) [2] |
| --- | --- | --- |
| Cn1c(N2CCC(O)(c3ccccc3)CC2)cc(-c2ccncn2)cc1=O | 0.96 | – |
| COc1ccccc1CCNc1cc(-c2ccncn2)cc(=O)n1C | 0.35 | – |
| Cc1cc(-c2cc(-c3ccccc3)nc(=O)[nH]2)ccc1O | – | 13.9 ×10⁻⁶ cm/s |
| COc1ccccc1[C@H]1CN(c2cc(-c3ccncn3)cc(=O)n2C)CCO1 | 1.86 | – |
